For orientation: EC50 means the concentration at which the effect is half-maximal. High values mean weaker potency, low ones greater potency.

In this assay the test system is Hepatitis C virus. The experiment in a line: Antiviral activity against HCV JFH-1 harboring K78E/E2-G451R/NS3-M260K/NS5A-T462I mutant infected in human Huh7.5.1 cells after 2 days by renilla luciferase reporter gene assay. Type of assay: functional, organism-based, Hepacivirus hominis. The following applies: JFH-1, Huh-7.5.1, 48 h. In short, it runs like this: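 Renilla luciferase reporter HCVcc (hRluc inserted in NS5A, aa 399/400) came from electroporated Huh7.5.1 supernatant. Virus plus serially diluted compound (top 30 or 6 μM) was added to Huh7.5.1 cells (1×10^4/well) and luminescence read. EC50 is 50% luminescence reduction.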
(A reporter such as luciferase makes a cellular process visible.)

Compound `CC(C)OC(=O)[C@H](C)N[P@](=O)(OC[C@H]1O[C@@H](n2ccc(=O)[nH]c2=O)[C@](C)(F)[C@@H]1O)Oc1ccccc1` [SOFOSBUVIR] showed an EC50 of 170 nM.
